Measured values as given in ChEMBL document CHEMBL4270544, “Design, synthesis and biological evaluation of a novel tubulin inhibitor 7a3 targeting the colchicine binding site” (Eur J Med Chem, 2018).
The source made the active and inactive calls. The rule behind the calls is not given here.

What was measured:
SK-OV-3 [1] = test: Cell cycle arrest in human SKOV3 cells assessed as accumulation at G2/M phase at 40 nM after 24 hrs by propidium iodide staining based flow cytometry (reference value: 24.99%); type: functional
How it was run: (§1)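 SK-OV-3 cells exposed to 40, 80 or 160 nM for 24 h, with untreated cells as control. Stained with PI and analysed by flow cytometry for phase distribution. Mean ± SEM of three independent experiments; t-test against control.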

Bos taurus [2] = species on record: Bos taurus; test: Inhibition of bovine MAP-rich tubulin polymerization at 2.5 uM measured every 1 min for 30 mins relative to control
How it was run: (§2)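 Purified tubulin polymerization followed at 37 °C by absorbance at 340 nm, read every 1 min for 30 min. Test concentrations 2.5, 10 and 40 µM. CA-4 at 10 µM served as positive control and DMSO (1%, v/v) as vehicle. Polymerization is expressed relative to the vehicle group.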

Bos taurus [3] = species on record: Bos taurus; test: Inhibition of bovine MAP-rich tubulin polymerization measured every 1 min for 30 mins; how it was run: as §2
SK-OV-3 [4] = test: Cell cycle arrest in human SKOV3 cells assessed as accumulation at G0/G1 phase at 80 nM after 24 hrs by propidium iodide staining based flow cytometry (reference value: 67.79%); type: functional; how it was run: as §1
SK-OV-3 [5] = test: Induction of apoptosis in human SKOV3 cells assessed as late apoptotic cells at 80 nM after 48 hrs by Annexin-V-FITC/propidium iodide staining based flow cytometry (reference value: 3.93%); type: functional
[6] = Terminal half life in C57 mouse at 50 mg/kg, ip administered as single dose by LC-MS/MS analysis; type: ADME, organism-based; conditions: in vivo, read-out: beta t1/2 (converted)
How it was run: (§3)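 Male C57 mice, one intraperitoneal dose. Blood drawn from submaxillary vein at 0, 5, 15, 30 min and 1, 2, 4, 8, 12, 24 h. Plasma measured by LC/MS/MS in MRM mode with CA-4 as internal standard. Calibration by weighted linear regression over 0.01–500 ng/mL. Parameters obtained by non-compartmental analysis.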

SK-OV-3 [7] = test: Antimigratory activity against human SKOV3 cells assessed as wound closure at 160 nM after 24 hrs by microscopy based scratch wound assay (reference value: 79.5 +/- 2.8%); type: functional
Mus musculus [8] = test: Toxicity in Balb/c mouse xenografted with human SKOV3 cells assessed as pathological changes in lung at 50 mg/kg, ip administered every two days for three times by hematoxylin and eosin staining based assay; type: organism-based; conditions: in vivo
How it was run: (§4)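 In SK-OV-3 xenografted Balb/c nude mice dosed 50 mg/kg intraperitoneally in 5% DMSO/olive oil every two days, three times, organs were collected and examined after H&E staining.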

SK-OV-3 [9] = test: Cell cycle arrest in human SKOV3 cells assessed as accumulation at G2/M phase at 160 nM after 24 hrs by propidium iodide staining based flow cytometry (reference value: 14.12%)
CT26 = test: Antiproliferative activity against mouse CT26 cells after 72 hrs by CCK8 assay; type: functional, cell-based; conditions: CT26, 72 h
How it was run: (§5)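 CCK-8 proliferation assay with CA-4 as positive control. IC50 is the concentration giving 50% inhibition of proliferation. Mean ± SEM from three independent experiments.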

SK-OV-3 [10] = test: Cell cycle arrest in human SKOV3 cells assessed as accumulation at S phase at 80 nM after 24 hrs by propidium iodide staining based flow cytometry (reference value: 18.09%); type: functional; how it was run: as §1
Mus musculus [11] = test: Area under the first moment curve (0 to infinity) in C57 mouse at 50 mg/kg, ip administered as single dose by LC-MS/MS analysis; type: ADME, organism-based; conditions: in vivo; how it was run: as §3
[12] = AUC (0 to 24 hrs) in C57 mouse at 50 mg/kg, ip administered as single dose by LC-MS/MS analysis; type: ADME, organism-based; design: dose 50 mg/kg, time < 24 hr, route intraperitoneal; conditions: in vivo; how it was run: as §3
Mus musculus [13] = test: Area under the first moment curve (0 to 24 hrs) in C57 mouse at 50 mg/kg, ip administered as single dose by LC-MS/MS analysis; type: ADME, organism-based; conditions: in vivo; how it was run: as §3
SK-OV-3 [14] = test: Cell cycle arrest in human SKOV3 cells assessed as accumulation at S phase at 160 nM after 24 hrs by propidium iodide staining based flow cytometry (reference value: 18.09%); type: functional; how it was run: as §1
SK-OV-3 [15] = test: Induction of apoptosis in human SKOV3 cells assessed as late apoptotic cells at 160 nM after 48 hrs by Annexin-V-FITC/propidium iodide staining based flow cytometry (reference value: 3.93%); type: functional
Mus musculus [16] = test: Toxicity in Balb/c mouse xenografted with human SKOV3 cells assessed as body weight loss at 50 mg/kg, ip administered every two days for three times measured during compound dosing; type: organism-based; conditions: in vivo
How it was run: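 Six-week-old Balb/c nude mice given subcutaneous SK-OV-3 cells in the back. Randomised into three groups at about 200 mm3 tumour size. Dosed 50 mg/kg intraperitoneally in 5% DMSO/olive oil every two days, three times; vehicle group as control. Tumour volume and body weight tracked; six animals per group, mean ± SEM, t-test.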

MDA-MB-231 = test: Antiproliferative activity against human MDA-MB-231 cells after 72 hrs by CCK8 assay; type: functional, cell-based; conditions: MDA-MB-231, 72 h; how it was run: as §5
[17] = Elimination rate constant in C57 mouse at 50 mg/kg, ip administered as single dose by LC-MS/MS analysis; type: ADME, organism-based; conditions: in vivo; how it was run: as §3
[18] = AUC (0 to infinity) in C57 mouse at 50 mg/kg, ip administered as single dose by LC-MS/MS analysis; type: ADME, organism-based; design: dose 50 mg/kg, time infinity, route intraperitoneal; conditions: in vivo; how it was run: as §3
Mus musculus [19] = test: Toxicity in Balb/c mouse xenografted with human SKOV3 cells assessed as pathological changes in kidney at 50 mg/kg, ip administered every two days for three times by hematoxylin and eosin staining based assay; type: organism-based; conditions: in vivo; how it was run: as §4
SK-OV-3 [20] = test: Cell cycle arrest in human SKOV3 cells assessed as accumulation at G0/G1 phase at 160 nM after 24 hrs by propidium iodide staining based flow cytometry (reference value: 67.79%); type: functional; how it was run: as §1
SK-OV-3 [21] = test: Induction of apoptosis in human SKOV3 cells assessed as early apoptotic cells at 80 nM after 48 hrs by Annexin-V-FITC/propidium iodide staining based flow cytometry (reference value: 0.97%); type: functional
SK-OV-3 [22] = test: Antiproliferative activity against human SKOV3 cells after 72 hrs by CCK8 assay; type: functional, cell-based; conditions: SK-OV-3, 72 h; how it was run: as §5
Bos taurus [23] = species on record: Bos taurus; test: Inhibition of bovine MAP-rich tubulin polymerization at 10 uM measured every 1 min for 30 mins relative to control; how it was run: as §2
SK-OV-3 [24] = test: Induction of apoptosis in human SKOV3 cells assessed as live cells at 160 nM after 48 hrs by Annexin-V-FITC/propidium iodide staining based flow cytometry (reference value: 94.43%); type: functional
SK-OV-3 [25] = test: Inhibition of tubulin assembly in human SKOV3 cells assessed as abnormal mitotic spindle formation at 10 to 1000 nM after 24 hrs by DAPI staining based immunofluorescence microscopic method; type: functional, cell-based
How it was run: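 SK-OV-3 cells exposed to DMSO or 10, 100 or 1000 nM for 24 h. Fixed in methanol, stained with FITC anti-β-tubulin antibody, counterstained with DAPI, and imaged by confocal microscopy.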

MCF7 = test: Antiproliferative activity against human MCF7 cells after 72 hrs by CCK8 assay; type: functional, cell-based; conditions: MCF7, 72 h; how it was run: as §5
SK-OV-3 [26] = test: Antimigratory activity against human SKOV3 cells assessed as number of migrated cells at 50 nM after 24 hrs by crystal violet staining based transwell migration assay (reference value: 49.3 to 50.7); type: functional
[27] = Tmax in C57 mouse at 50 mg/kg, ip administered as single dose by LC-MS/MS analysis; type: ADME, organism-based; conditions: in vivo; how it was run: as §3

inhibition (Bos taurus [2]): 30.5%
inhibition (Bos taurus [3]): Dose-dependent effect
half-life [6]: 100 min
IC50 (CT26): 58 nM
AUMC (Mus musculus [11]): 1785 hr.hr.ng/ml
AUC(0-t) at 24 h [12]: 1140 ng·h/mL
AUMC (Mus musculus [13]): 1498 hr.hr.ng/ml
IC50 (MDA-MB-231): 31 nM
k el [17]: 0.000117 s⁻¹
AUC(0-inf) [18]: 1170 ng·h/mL
IC50 (SK-OV-3 [22]): 17 nM
inhibition (Bos taurus [23]): 60.4%
IC50 (MCF7): 35.4 nM
Tmax [27]: 15 min
SMILES: CCOc1ccc(-c2cn(C)nc2-c2cc(OC)c(OC)c(OC)c2)cc1
Activity (SK-OV-3 [1]): 24.6%
Activity (SK-OV-3 [4]): 41.2%
Activity (SK-OV-3 [5]): 18.67%
Activity (SK-OV-3 [7]): 32.1%
Activity (Mus musculus [8]): Non-Toxic
Activity (SK-OV-3 [9]): 65.79%
Activity (SK-OV-3 [10]): 24.15%
Activity (SK-OV-3 [14]): 26.16%
Activity (SK-OV-3 [15]): 47.36%
Activity (Mus musculus [16]): Non-Toxic
Activity (Mus musculus [19]): Non-Toxic
Activity (SK-OV-3 [20]): 8.05%
Activity (SK-OV-3 [21]): 5.05%
Activity (SK-OV-3 [24]): 41.9%
inhibition (SK-OV-3 [25]): Active
Activity (SK-OV-3 [26]): 21.7
